Measurements published in ChEMBL document CHEMBL4842369, “Synthesis, structure-activity relationship and antiviral activity of indole-containing inhibitors of Flavivirus NS2B-NS3 protease” (Eur J Med Chem, 2021).

What follows are molecules tested against Nonstructural protein 3 (Zika virus, UniProt A0A024AXB9) (assay: Inhibition of Zika virus recombinant NS2B (47 to 95 residues)/NS3 (1 to 177 residues) protease expressed in Escherichia coli BL21 using Bz-Nle-Lys-Lys-Arg-AMC as substrate preincubated for 10 mins by fluorescence-based biochemical assay).
Nonstructural protein 3, sequence (A0A024AXB9 whole entry, the tested form may be a part): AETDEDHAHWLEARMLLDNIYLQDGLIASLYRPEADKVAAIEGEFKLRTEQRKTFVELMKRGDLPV
In short: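 ZIKV NS2B-NS3 protease at 1 nM, with 10 µM Bz-Nle-Lys-Lys-Arg-AMC in 20 mM HEPES pH 7.3 containing 0.05% Triton X-100. Compound at increasing concentrations in triplicate, pre-incubated with enzyme 10 min before substrate. Fluorescence (Ex 360/Em 460 nm) read every 30 s. IC50 from dose-response curve fit, 3 independent experiments, standard deviation.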

SMILES | IC50 [µM]
O=C(NCC1CCNCC1)c1c[nH]c2cc(-c3ccc(F)cc3)ccc12 | > 50
CC(C)(C)c1ccc(-c2ccc3c(C(=O)NCC4CCNCC4)c[nH]c3c2)cc1 | 5
O=C(NCC1CCNCC1)c1cc2cc(-c3cccnc3)ccc2[nH]1 | > 50
O=C(NCC1CCNCC1)c1c[nH]c2ccc(-c3ccc(F)cc3)cc12 | > 50
O=C(NCC1CCNCC1)c1cc2ccc(-c3ccc(F)cc3)cc2[nH]1 | 14.4
O=C(NCC1CCNCC1)c1c[nH]c2cc(-c3cccnc3)ccc12 | 1.1
NCc1ccc(-c2ccc3c(C(=O)NCC4CCNCC4)c[nH]c3c2)cc1 | > 50
O=C(NCC1CCNCC1)c1c[nH]c2cc(-c3ccc(Cl)nc3)ccc12 | 42
N#Cc1ccc(-c2ccc3c(C(=O)NC4CCNCC4)coc3c2)cc1 | > 50
NC(=O)c1ccc(-c2ccc3cc(C(=O)NCC4CCNCC4)[nH]c3c2)cc1 | 7.1
O=C(NCC1CCNCC1)c1c[nH]c2cc(-c3cn[nH]c3)ccc12 | 5.7
O=C(NCC1CCNCC1)c1cc2cc(-c3ccc(N4CCCCC4)cc3)ccc2[nH]1 | 11.4
O=C(NCC1CCNCC1)c1cc2cc(-c3ccc(N4CCOCC4)cc3)ccc2[nH]1 | 33
O=C(NCC1CCNCC1)c1cc2cc(-c3ccc(-c4ccsc4)cc3)ccc2[nH]1 | 1.1
O=C(NCC1CCNCC1)c1cc2cc(-c3ccc(-c4ccoc4)cc3)ccc2[nH]1 | 0.87
N#Cc1cccc(-c2ccc3[nH]c(C(=O)NCC4CCNCC4)cc3c2)c1 | 30.5
CC(C)(C)c1ccc(-c2cc3[nH]cc(C(=O)NC4CCNCC4)c3cc2-c2ccc(C(C)(C)C)cc2)cc1 | 4.5

SMILES | IC50 [µM]
NCc1ccc(-c2ccc3[nH]c(C(=O)NCC4CCNCC4)cc3c2)cc1 | 9.5
O=C(NCC1CCNCC1)c1c[nH]c2cc(-c3ccccc3F)ccc12 | > 50
COc1cc(-c2ccc3c(C(=O)NCC4CCNCC4)c[nH]c3c2)cc(OC)c1OC | > 50
CC(C)(C)c1ccc(-c2ccc3c(c2)c(C(=O)NCC2CCNCC2)cn3CCCC2CCNCC2)cc1 | 14.6
O=C(NCC1CCNCC1)c1cc2ccc(-c3ccncc3)cc2[nH]1 | 19.7
N#Cc1ccc(-c2ccc3[nH]cc(C(=O)NC4CCNCC4)c3c2)cc1 | > 50
O=C(NCC1CCNCC1)c1cc2ccc(-c3cccnc3)cc2[nH]1 | 27.2
N#Cc1ccc(-c2ccc3[nH]c(C(=O)NCC4CCNCC4)cc3c2)cc1 | 9.2
O=C(NCC1CCNCC1)c1cc2ccc(C3=CCOCC3)cc2[nH]1 | 2.2
CC(C)(C)c1ccc(-c2ccc3[nH]cc(C(=O)NCC4CCNCC4)c3c2)cc1 | 11
Cc1ccc(-c2ccc3c(C(=O)NCC4CCNCC4)c[nH]c3c2)cc1 | 48.9
Cc1cc(C#N)ccc1-c1ccc2[nH]c(C(=O)NCC3CCNCC3)cc2c1 | 40.2
COc1ccc(-c2ccc3cc(C(=O)NCC4CCNCC4)[nH]c3c2)cc1 | 1
O=C(NCC1CCNCC1)c1cc2ccc(-c3ccsc3)cc2[nH]1 | 6.4
O=C(NCC1CCNCC1)c1cc2ccc(-c3ccc(N4CCCCC4)cc3)cc2[nH]1 | 7.9
O=C(NCC1CCNCC1)c1c[nH]c2cc(-c3ccncc3)ccc12 | 0.39

These molecules were tested against Genome polyprotein (West Nile virus, UniProt P06935) (assay: Inhibition of West Nile virus NS2B (49 to 96 residues)/NS3 (2 to 184 residues) protease expressed in Escherichia coli BL21 using Bz-Nle-Lys-Lys-Arg-AMC as substrate preincubated for 10 mins by fluorescence-based biochemical assay).
Genome polyprotein (West Nile virus, UniProt P06935), sequence (P06935 1371-1501 limits assumed): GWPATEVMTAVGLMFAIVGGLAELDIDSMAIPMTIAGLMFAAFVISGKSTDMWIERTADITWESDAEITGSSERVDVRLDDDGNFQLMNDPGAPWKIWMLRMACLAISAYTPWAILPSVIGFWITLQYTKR
Genome polyprotein (West Nile virus, UniProt P06935), sequence (P06935 1502-2120 limits assumed): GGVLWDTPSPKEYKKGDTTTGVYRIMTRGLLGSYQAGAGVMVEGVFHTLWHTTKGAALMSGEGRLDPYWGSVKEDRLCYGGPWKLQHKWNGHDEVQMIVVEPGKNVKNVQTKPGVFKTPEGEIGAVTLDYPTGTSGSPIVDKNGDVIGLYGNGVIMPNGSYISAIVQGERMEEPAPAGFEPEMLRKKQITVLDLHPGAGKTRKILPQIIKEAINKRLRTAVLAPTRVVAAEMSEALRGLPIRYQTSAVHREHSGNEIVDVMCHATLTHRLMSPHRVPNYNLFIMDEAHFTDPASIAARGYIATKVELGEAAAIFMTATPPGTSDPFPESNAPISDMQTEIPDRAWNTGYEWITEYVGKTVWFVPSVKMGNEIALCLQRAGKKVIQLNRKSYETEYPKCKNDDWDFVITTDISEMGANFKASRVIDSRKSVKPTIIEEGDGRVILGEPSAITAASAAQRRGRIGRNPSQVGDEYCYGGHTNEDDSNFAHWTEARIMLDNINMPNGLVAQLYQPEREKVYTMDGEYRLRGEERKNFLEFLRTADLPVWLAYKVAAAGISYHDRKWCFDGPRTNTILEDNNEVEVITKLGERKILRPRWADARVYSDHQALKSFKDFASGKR
In short: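 Recombinant WNV NS2B-NS3 protease, tested in the same way as the Zika protease assay. Compound was preincubated with enzyme for 10 min before Bz-Nle-Lys-Lys-Arg-AMC was added. Hydrolysis was followed as AMC fluorescence (Ex 360/Em 460 nm) read every 30 s. IC50 was derived by dose-response curve fitting.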

SMILES | IC50 [µM]
CC(C)(C)c1ccc(-c2ccc3c(C(=O)NCC4CCNCC4)c[nH]c3c2)cc1 | 35.1
O=C(NCC1CCNCC1)c1c[nH]c2cc(-c3cn[nH]c3)ccc12 | 42
O=C(NCC1CCNCC1)c1cc2cc(-c3ccc(N4CCCCC4)cc3)ccc2[nH]1 | 31
CC(C)(C)c1ccc(-c2ccc3cc(C(=O)NCC4CCNCC4)[nH]c3c2)cc1 | 21.8
Cc1ccc(-c2ccc3c(C(=O)NCC4CCNCC4)c[nH]c3c2)cc1 | > 50
Cc1cc(C#N)ccc1-c1ccc2[nH]c(C(=O)NCC3CCNCC3)cc2c1 | > 50
COc1ccc(-c2ccc3cc(C(=O)NCC4CCNCC4)[nH]c3c2)cc1 | 20.1

Each molecule was assayed against Genome polyprotein (dengue virus type 2, UniProt P29990) (assay: Inhibition of Dengue virus 2 NS2B (50 to 95 residues)/NS3 (1 to 182 residues) protease expressed in Escherichia coli BL21 using Bz-Nle-Lys-Lys-Arg-AMC as substrate preincubated for 10 mins by fluorescence-based biochemical assay).
Genome polyprotein (dengue virus type 2, UniProt P29990), sequence (P29990 1346-1475 limits assumed): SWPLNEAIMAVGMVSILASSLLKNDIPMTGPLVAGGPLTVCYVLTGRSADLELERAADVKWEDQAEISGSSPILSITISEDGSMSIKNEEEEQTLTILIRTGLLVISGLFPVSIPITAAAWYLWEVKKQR
Genome polyprotein (dengue virus type 2, UniProt P29990), sequence (P29990 1476-2093 limits assumed): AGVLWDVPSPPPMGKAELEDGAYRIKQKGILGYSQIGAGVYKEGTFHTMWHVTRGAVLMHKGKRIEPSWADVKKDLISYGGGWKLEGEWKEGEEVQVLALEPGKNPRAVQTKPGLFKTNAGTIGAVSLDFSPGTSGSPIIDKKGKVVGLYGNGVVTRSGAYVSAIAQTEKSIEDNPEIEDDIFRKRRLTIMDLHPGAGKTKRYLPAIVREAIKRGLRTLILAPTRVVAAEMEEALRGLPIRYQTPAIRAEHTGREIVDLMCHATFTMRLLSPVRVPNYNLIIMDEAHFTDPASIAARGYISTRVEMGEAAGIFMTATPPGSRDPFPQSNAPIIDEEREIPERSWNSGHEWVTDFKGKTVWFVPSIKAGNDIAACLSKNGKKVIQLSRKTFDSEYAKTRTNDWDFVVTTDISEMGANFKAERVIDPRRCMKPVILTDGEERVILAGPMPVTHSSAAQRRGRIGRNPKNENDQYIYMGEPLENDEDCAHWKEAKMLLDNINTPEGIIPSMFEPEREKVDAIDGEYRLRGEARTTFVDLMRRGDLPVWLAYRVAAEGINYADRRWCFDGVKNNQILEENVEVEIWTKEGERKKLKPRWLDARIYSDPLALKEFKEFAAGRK
In short: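 Recombinant DENV-2 NS2B-NS3 protease assayed like the ZIKV protease. Bz-Nle-Lys-Lys-Arg-AMC substrate, compound pre-incubated with enzyme 10 min, fluorescence monitored at Ex 360/Em 460 nm. IC50 from dose-response fit of triplicate samples at increasing concentrations.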

SMILES | IC50 [µM]
CC(C)(C)c1ccc(-c2ccc3c(C(=O)NCC4CCNCC4)c[nH]c3c2)cc1 | 30.4
O=C(NCC1CCNCC1)c1c[nH]c2cc(-c3cn[nH]c3)ccc12 | 48.3
O=C(NCC1CCNCC1)c1cc2cc(-c3ccc(N4CCCCC4)cc3)ccc2[nH]1 | 40.2
CC(C)(C)c1ccc(-c2ccc3cc(C(=O)NCC4CCNCC4)[nH]c3c2)cc1 | 15
Cc1ccc(-c2ccc3c(C(=O)NCC4CCNCC4)c[nH]c3c2)cc1 | > 50
Cc1cc(C#N)ccc1-c1ccc2[nH]c(C(=O)NCC3CCNCC3)cc2c1 | > 50
COc1ccc(-c2ccc3cc(C(=O)NCC4CCNCC4)[nH]c3c2)cc1 | 10.6
